# Reference: the RNAGym collection of RNA variant scans (doi:10.1126/science.aae0568)
# Fewer inactive variants are shown than the library holds.
# B1: tRNA (parent)
# chain: GUUCCGUUGGCGUAAUGGUAACGCGUCUCCCUCCUAAGGAGAAGACUGCGGGUUCGAGUCCCGUACGGAACG
# Variants of: B1
# Test: yeast fitness relative to wild type (ratio to wild type); higher = fitter; tRNA-Arg(CCU), competitive growth, 37 C, YPD
# Outline: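 For this measurement, the tRNA-Arg(CCU) gene was varied by chemical synthesis at a 3% per-site mutation rate across 69 sites, and each variant was placed at the native genomic locus in Saccharomyces cerevisiae. The pooled strains went through a 24-hour competition in YPD at 37°C in six parallel replicates, with amplicons from start and end populations read by 100-nucleotide paired-end sequencing. Darwinian fitness relative to wild type followed from the change in each genotype's frequency. Genotypes needed ≥ 100 starting reads, and estimates < 0.5 were set to 0.5.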
row,Variant,yeast fitness
1,C27G G44C A45G U64A,≤ 0.5
2,C27U C46U A69C,0.776
3,C27A G58C A69C,0.719
4,C27G A36C G48C,≤ 0.5
5,C27G C30U C31A C33G C49U G58C,≤ 0.5
6,C27U A40C G58A,0.626
7,C27G C49U C55G,≤ 0.5
8,C27G G39A C66G,0.655
9,C27A U35A G48A U59C,0.567
10,C27U C49A,0.785
11,C27A C61G A69G,≤ 0.5
12,C27G C31G C46A,0.932
13,C27G C31U C49G U59A,≤ 0.5
14,C27G A40C,0.575
15,C27U C30U C46U U54G,≤ 0.5
16,C27G U28A C34U,≤ 0.5
17,C27U C66G,0.744
18,C27U C66U,0.955
19,C27A C46U G67A,0.699
20,C27U C34A U54C,≤ 0.5
21,C27G G41A C49G G56C,≤ 0.5
22,C27G U53C G56A C66U,≤ 0.5
23,C27U C60G,0.735
24,C27G C60U C61G,0.681

row,Variant,yeast fitness
1,C27U A37C C60G A65G,≤ 0.5
2,C27U C31U U35C A36U C55A C66G,0.777
3,C27G A37G A69U,0.537
4,C27G U32G A36C C46G,≤ 0.5
5,C27U A37C G51C G67U,0.543
6,C27G G39A C46U,0.74
7,C27G A42U C55U,≤ 0.5
8,C27G C46A,0.933
9,C27G C46U,0.972
10,C27G C46G,1.11
11,C27G C29G A40U A45C A57U,≤ 0.5
12,C27G G41A G68C,0.71
13,C27G C29U C49U,≤ 0.5
14,C27A U32C A42C C46U C62U,≤ 0.5
15,C27A C49G,0.876
16,C27G U32C C62U,0.62
17,C27U C29A G38C A57G C61U,≤ 0.5
18,C27A G56C C66G,≤ 0.5
19,C27G C30G C49U C62U G67A,≤ 0.5
20,C27G C30U U32C G51C,0.603
21,C27A G56C A70U,≤ 0.5
22,C27G A65U A70G,0.575
23,C27U C34U G41C U47G,≤ 0.5
24,C27G C30U C46A,0.655

row,Variant,yeast fitness
1,C27A G58A C66G,0.512
2,C27A G58C U64G,≤ 0.5
3,C27U C34G C60A,≤ 0.5
4,C27G C55A G58A,≤ 0.5
5,C27G G41A A57G,0.746
6,C27U A45C G63A,0.68
7,C27G C31U A57G,0.562
8,C27U A37U A65U,0.591
9,C27U C33U G38C C62U,≤ 0.5
10,C27A U28C C29G,0.633
11,C27U C62U G67A,0.573
12,C27U C55U,0.773
13,C27G G50A G56C,≤ 0.5
14,C27U A45U G50A A69C,≤ 0.5
15,C27U G39C G52A G56A,0.559
16,C27U A37C A40U A43U C66U,0.583
17,C27G A43U,0.604
18,C27G U53G,≤ 0.5
19,C27U A43C C49U,0.757
20,C27G U35A G52A A57G A69U A70U,≤ 0.5
21,C27G A36G G67U,≤ 0.5
22,C27U C30A C46G,0.698
23,C27U C61A A69U,0.551
24,C27G A57U,0.591

row,Variant,yeast fitness
1,C27G A57G,0.608
2,C27U C31A U64G,≤ 0.5
3,C27U A40G G44A,0.513
4,C27U A40C C46U,0.661
5,C27A G41C A57U,0.611
6,C27U A65G G68A,0.563
7,C27G C31G C49A U53C,≤ 0.5
8,C27U A42U C62U A65C G67A,≤ 0.5
9,C27U A40G C62G G68A,≤ 0.5
10,C27A G41C A43C C66U,0.517
11,C27G C33G G44A,0.669
12,C27U C33U A36U A43G,≤ 0.5
13,C27G A42C C49G C61G,0.669
14,C27U C30G C33G C34G A40U G52C G56C,≤ 0.5
15,C27U C31U G52A,0.639
16,C27G A37G C66U,0.538
17,C27G U32G A40U A42U C55G,≤ 0.5
18,C27G C60U G67C,≤ 0.5
19,C27G C31A A37C,≤ 0.5
20,C27U C33G A57G,≤ 0.5
21,C27G A57U C62U,0.62
22,C27G C31G A36U A37U,0.615
23,C27U A45C G48A A57U G68C,0.562
24,C27U C30A A42U A57U G63A A65C,0.597

row,Variant,yeast fitness
1,C27U C30U C34G A37C C61A,≤ 0.5
2,C27U C49G A69U,0.542
3,C27U C31G A69C,0.604
4,C27U A37U U47G,0.531
5,C27U G38A G68C,≤ 0.5
6,C27G A36G A65G,≤ 0.5
7,C27A C62U,0.815
8,C27U A40U U54C,≤ 0.5
9,C27U G38C A57U,0.552
10,C27U C33U G51A A70G,0.555
11,C27A U32G G51A G56C,≤ 0.5
12,C27G G38A A70U,≤ 0.5
13,C27U A69U,1.02
14,C27A U32A C61G U64C,≤ 0.5
15,C27A G52A U54A,≤ 0.5
16,C27U A36G A42C C49U,0.574
17,C27G A65U C66G,≤ 0.5
18,C27G C60G A65U,0.641
19,C27A U54C C66A,≤ 0.5
20,C27U C46A G50A,0.73
21,C27G G51C,0.78
22,C27A C55G,0.646
23,C27U C33U,0.664
24,C27U C33G A43U C60G,≤ 0.5

row,Variant,yeast fitness
1,C27G C31A C33G C49U G58C A70U,≤ 0.5
2,C27A U59G,0.778
3,C27A U59C,0.883
4,C27G G41A G67U,0.709
5,C27G G41A G67A,0.789
6,C27G G39A C66U G67A,≤ 0.5
7,C27G A70C,0.786
8,C27G C29U A37U,≤ 0.5
9,C27G C29G C49U,≤ 0.5
10,C27G A42G G68A,≤ 0.5
11,C27G A37G G52U,≤ 0.5
12,C27U C46U G48A A69C,0.696
13,C27A U28A,0.841
14,C27A U28G,0.66
15,C27U C33U U47A A70C,≤ 0.5
16,C27G A43G A70G,≤ 0.5
17,C27G G41A C55U,0.618
18,C27G U28G C66G G67C,≤ 0.5
19,C27U C55U C60U A70U,≤ 0.5
20,C27A U64G,0.65
21,C27A U64A,0.748
22,C27U A40G G44A C55U A69U,≤ 0.5
23,C27A G58A,0.849
24,C27G C29G C34U C55U C61G,0.65

row,Variant,yeast fitness
1,C27G C30G A40G C49A A65U,≤ 0.5
2,C27G C30U G39C A40U G44C U47A G48A,≤ 0.5
3,C27U C33U U35C,≤ 0.5
4,C27G C30G C49U C61A,≤ 0.5
5,C27U C33G A43G A45C,0.634
6,C27G C30G C49U C60U G63C,0.678
7,C27G A42C G63C,≤ 0.5
8,C27G G41A,1.03
9,C27A C46A C66U,0.704
10,C27U A45C G67A,0.666
11,C27G A37U C49G,≤ 0.5
12,C27G G63C,0.582
13,C27G G63A,0.665
14,C27G C31A A70U,≤ 0.5
15,C27G,0.644
16,C27U,0.995
17,C27A G50A A69U,0.566
18,C27G C34G U54A,0.6
19,C27U A36C A69U,0.646
20,C27G G41A U64A,0.681
21,C27A C60U A69G,≤ 0.5
22,C27G U64A,0.665
23,C27U A36C U54A C62U,≤ 0.5
